# Screening results deposited in PubChem BioAssay by several laboratories.
# DTT redox prof = compounds producing H2O2 with reducing agent – biochemical, NIH compound library profiling, artefact control for MLSCN library redox annotation, primary screen; DTT-dependent redox cycling H2O2, phenol red/HRP absorbance; 100% = 100 µM peroxide control, 0% = buffer; activation, % at 10 µM; 200,000 tested, 0.03% active; AID 878, 2007;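 active = activation of at least 50% relative to the plate's high and low controls in the primary single-dose screen; inactive = activation below 50%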;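 note: compound incubated with DTT at 0.8 mM final as the reducing agent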
# ROMK mod = ROMK potassium channel modulators, primary screen, cell-based, thallium flux, MLSMR library. Tet-inducible ROMK, thallium flux fluorescence; actives lie on both sides. B-score at 10 µM. 130,000 tested, 2% active;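 active = signal ratio slope over the read window, or its plate-corrected B-score, at least 3 SD from the plate mean, either direction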;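 note: B-score of the F/F0 ratio slope over 7 to 12 s after thallium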
# Dynein cargo inh = inhibitors of GR-EGFP nuclear translocation, primary screen, dynein cargo transport inhibitor project, imaging, high-content, 3617.4 mouse cells. 220,000 tested, 0.47% active. test concentration mostly 20 µM; stimulated with dexamethasone, 1 µM; stronger effect = lower value. z-score, hits read low. AID 1381, 2008;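 active = plate z-score of nuclear minus cytoplasmic receptor signal below a set negative limit, without overly bright fluorescence or cell loss, cut at about -3.5 in these data, passing the limit was not always enough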;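 note: z-score of nuclear minus cytoplasmic ring GR-EGFP intensity difference per well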
#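 medium = tetracycline-free induction medium containing charcoal-stripped FBS | probe or stimulus = dexamethasone, 1.0 µM final | timing = 48 h induction, then 1 h compound, then 30 min agonist, 37 °C | detection = automated 10x imaging of fixed Hoechst-stained cells | read-out basis = nuclear versus cytoplasmic GR-EGFP signal, averaged per well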
# Autophagy mod = autophagy modulators in MEF cells, primary screen, imaging, high-content, MEF GFP-LC3. 190,000 tested, 0.98% active. MEF GFP-LC3 puncta imaging; test concentration mostly 10 µM. calls only at 10 µM (by protocol);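 active = percentage of spot-positive cells more than 3 SD above its plate mean, without a fluorescence outlier flag or 80% toxicity; inconclusive = no clear call, values can overlap the other calls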;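 note: spot-positive cell cutoff set from DMSO-treated cells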
# KCC2 mod = KCC2 cotransporter modulators, thallium flux, primary screen, cell-based, HEK293 KCC2, FluoZin-2 fluorescence, MLSMR | Solute carrier family 12 member 5 (Homo sapiens), Q9H2X9 | KCC2 cells, thallium flux FluoZin-2 fluorescence | B-score of Tl+ flux slope (higher = more flux/activation; lower = inhibition) at 10 µM | 190,000 tested, 2.2% active | AID 1456, 2008;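 active = thallium flux slope and its plate-corrected score both differing from the plate sample mean at a set confidence after two filtering rounds, in either direction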;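 note: slope of fluorescence scaled to starting intensity during 10 to 20 s after thallium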
# Target sequence (Q9H2X9 whole entry, looked up): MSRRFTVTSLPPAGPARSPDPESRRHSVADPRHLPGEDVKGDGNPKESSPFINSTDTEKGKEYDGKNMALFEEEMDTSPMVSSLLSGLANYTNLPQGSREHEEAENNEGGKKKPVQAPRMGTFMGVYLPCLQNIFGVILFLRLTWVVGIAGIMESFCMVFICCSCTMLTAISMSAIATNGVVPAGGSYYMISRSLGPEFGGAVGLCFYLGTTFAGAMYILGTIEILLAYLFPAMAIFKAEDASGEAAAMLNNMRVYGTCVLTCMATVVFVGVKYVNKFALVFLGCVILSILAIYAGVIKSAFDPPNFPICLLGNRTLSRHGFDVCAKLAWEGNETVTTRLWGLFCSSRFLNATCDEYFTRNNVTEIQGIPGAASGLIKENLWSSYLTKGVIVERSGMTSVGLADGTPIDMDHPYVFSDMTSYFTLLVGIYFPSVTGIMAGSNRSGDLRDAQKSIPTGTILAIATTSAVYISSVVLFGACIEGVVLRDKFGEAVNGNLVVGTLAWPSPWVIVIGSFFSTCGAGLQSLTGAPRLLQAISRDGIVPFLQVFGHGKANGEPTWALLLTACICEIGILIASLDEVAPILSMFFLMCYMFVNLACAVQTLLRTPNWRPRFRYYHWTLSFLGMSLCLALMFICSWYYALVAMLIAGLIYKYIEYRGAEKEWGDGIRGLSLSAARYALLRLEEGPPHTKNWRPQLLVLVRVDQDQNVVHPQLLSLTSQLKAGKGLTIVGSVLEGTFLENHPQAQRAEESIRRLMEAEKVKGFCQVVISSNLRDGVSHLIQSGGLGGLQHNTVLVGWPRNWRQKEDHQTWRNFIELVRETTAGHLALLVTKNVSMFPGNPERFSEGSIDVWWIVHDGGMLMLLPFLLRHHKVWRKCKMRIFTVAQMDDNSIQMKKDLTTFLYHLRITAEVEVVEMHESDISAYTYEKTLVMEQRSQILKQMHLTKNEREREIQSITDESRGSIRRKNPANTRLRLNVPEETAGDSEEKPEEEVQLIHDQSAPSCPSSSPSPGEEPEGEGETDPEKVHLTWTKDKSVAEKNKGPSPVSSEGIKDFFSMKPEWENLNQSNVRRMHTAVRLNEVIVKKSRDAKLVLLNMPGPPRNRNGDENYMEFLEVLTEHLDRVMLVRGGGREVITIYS
# KCC2 secondary = KCC2 modulators in sodium-free buffer, confirmation, cell-based, HEK293 KCC2, thallium flux, secondary assay. shares compounds with KCC2 mod. FluoZin2 fluorescence; stronger effect = higher value. AID 1713, 2009. normalised thallium flux (F/F0 slope) at 10 µM. 3,700 tested, 15% active;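 active = thallium flux slope above the same plate's solvent-only control mean plus 3 SD; inconclusive = the two replicate wells disagree; inactive = no significant difference from solvent-only control wells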
# KCC2 bumet counter = thallium flux persisting under bumetanide in KCC2 cells, confirmation, counter-screen for KCC2 modulator project, cell-based, HEK293 KCC2, FluoZin2, secondary assay 3. normalized thallium flux at 10 µM. HEK293-KCC2 + bumetanide/ouabain; stronger effect = higher value. 3,700 tested, 49% active. shares compounds with KCC2 mod. AID 1714, 2009;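 active = thallium entry rate above the same plate's blocked-transporter control wells by more than 3 SD; inconclusive = the two repeat wells disagree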;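 note: raw slope of fluorescence over initial fluorescence between 10 and 20 s after thallium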
# KCC2 secondary2 = KCC2 modulators without ouabain present, confirmation, cell-based, HEK293 KCC2, thallium flux, FluoZin2, secondary assay 2. thallium flux FluoZin2 fluorescence; actives lie on both sides; F/F0 rise rate, 10–20 s post-thallium. 3,700 tested, 23% active. shares compounds with KCC2 mod. normalized thallium flux at 10 µM;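 active = thallium flux slope more than 3 SD above or below the plate's solvent-only control mean, mostly below; inconclusive = the two repeat wells disagreed; inactive = no significant shift from solvent-only controls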;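 note: raw slope with 0.1% DMSO as baseline and bumetanide as block control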
# HEK counter1 = thallium flux modulation in parental HEK cells, confirmation, counter-screen for KCC2 modulator project, cell-based, counterscreen 1; shares compounds with KCC2 mod; HEK293 parental cells, thallium flux FluoZin2, ouabain; baseline-ratio fluorescence slope, 10–20 s after thallium; thallium flux rate (normalised fluorescence) at 10 µM; 3,700 tested, 46% active; AID 1716, 2009;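 active = thallium flux rate significantly above the same plate's solvent-only control wells, beyond their mean plus 3 SD; inconclusive = the two replicate wells gave conflicting results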
# KCC2 ouabain = KCC2 inhibitors and activators, ouabain retest, confirmation, HEK-KCC2 cells | AID 1717, 2009 | raw Tl+ flux slope (below DMSO = inhibition, above = activation) at 10 µM | shares compounds with KCC2 mod | HEK293-KCC2, thallium flux FluoZin2 fluorescence; bidirectional: low = inhibitor, high = activator | 3,700 tested, 48% active;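 active = thallium flux slope beyond 3 SD from same-plate DMSO control mean in most replicates, usually higher, sometimes lower; inconclusive = repeat tests gave conflicting results; inactive = no significant difference from controls in most replicates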;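 note: slope of initial-normalized fluorescence between seconds 10 and 20 after thallium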
# HEK counter2 = native HEK Tl+ uptake effects, second counter-screen – HEK cells, counterscreen 2, counter-screen for KCC2 modulator project, confirmation; shares compounds with KCC2 mod; HEK293 parental, thallium flux FluoZin-2 fluorescence slope; thallium flux slope at 10 µM; 3,700 tested, 33% active;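 active = thallium flux slope above the same plate's solvent-control mean plus 3 SD in both duplicate wells; inconclusive = duplicate wells that disagreed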;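 note: run without ouabain in cells lacking the KCC2 cotransporter; slope of fluorescence scaled to its starting value between 10 and 20 s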
# * = called active by the depositor; i = inactive; u = inconclusive; x = not tested or not shown. In the library only some 4.1% were active in any assay of this set; here they are far more common.
SMILES,DTT redox prof,ROMK mod,Dynein cargo inh,Autophagy mod,KCC2 mod,KCC2 secondary,KCC2 bumet counter,KCC2 secondary2,HEK counter1,KCC2 ouabain,HEK counter2
Cc1ccc(NC(=O)NC(=O)CN2C(=O)NC3(CCCCCCC3)C2=O)c(C)c1,2.1,x,1.21,i,-5.52*,0.00988,0.0074,0.0349,0.00473,0.0204,0.0123
NNC(=S)Nc1ccc(C(F)(F)F)cc1Cl,x,x,0.358,x,16.2*,0.0107,0.03*,0.0353,0.02*,0.0261,0.0142*
O=c1c2c(nc3c(-c4ccccc4)c[nH]n13)CCC2,3.0,x,-0.43,i,0.769,x,x,x,x,x,x
Cc1ccc(S(=O)(=O)Nc2c(C)nc3nc[nH]n3c2=O)c(C)c1,0.2,x,0.143,i,-0.00398,x,x,x,x,x,x
Cc1nn(C)cc1C(C)NCc1c(C(=O)N2CCCCCCC2)nc2ccc(Cl)cn12 (stereo unspecified),0.2,-0.34,2.88,i,0.0125,x,x,x,x,x,x
Cc1sc2ncn(CC(=O)OCC(=O)NC(C)(C)C)c(=O)c2c1C,1.9,x,-0.399,i,x,0.00677,0.00502,0.0301,0.008,0.0188,0.0115
CCCc1cc(=O)oc2c3c(c4c(c12)OC(C)(C)C=C4)OC(C)C(C)C3O (stereo unspecified),x,x,-0.164,x,-0.807,x,x,x,x,x,x
FC(F)Sc1nc2ccccc2[nH]1,x,0.57,-0.251,x,50.3*,0.026*,0.113*,0.0481*,0.0502*,0.0512*,0.0244*
Cc1ccc(OCC(=O)NNC(=O)C(=O)N2CCCC2)c(C)c1,-0.7,-0.283,-0.378,i,4.32*,0.00541,0.0135*,0.0353,0.0132*,u,0.0148*
O=[N+]([O-])c1ccc(/C=N/NC(=S)Nc2ccccc2)o1,0.7,x,-1.65,i,5.36*,0.013*,0.026*,0.0312,0.0139*,0.0276*,0.0111*
O=C1c2ccccc2NC(c2ccc(Cl)cc2Cl)N1O (stereo unspecified),-4.8,x,-0.635,i,3.84*,0.0102,0.0209*,0.0315,0.00946*,0.0214,0.00971
COc1ccc(NC(=S)NCCCc2ccccc2)cc1,-0.2,0.0125,-0.646,i,-4.79*,0.0147,u,0.0229*,0.00669,0.0147,0.00937
CCOc1cc(S(=O)(=O)NCc2ccccc2)ccc1F,3.4,-1.06,-0.787,i,x,u,0.00526,0.0241*,0.00746,u,0.011
Cc1ccc(NCc2n[nH]c(=S)n2-c2ccccc2)c(C)c1,-1.3,0.0769,-0.16,i,-0.294,x,x,x,x,x,x
O=C(NNC(=S)Nc1ccc(OC(F)F)cc1)c1cc2c(s1)CCCC2,0.5,x,-0.777,i,0.416,x,x,x,x,x,x
CCOC(=O)C(=O)N(CC)C1CCS(=O)(=O)C1 (stereo unspecified),x,x,1.66,x,0.0501,x,x,x,x,x,x
Cc1ccc(-c2ccc(S(=O)(=O)NCC3CCCO3)cc2)cc1 (stereo unspecified),-0.2,-0.647,-0.261,i,-4.89*,0.00537,0.00414,0.0265*,0.00785,u,0.0112
COc1cccc(CN(C)C(=O)c2cc(COc3ccc4ncccc4c3)on2)c1,-1.6,-1.26,2.47,i,x,0.00709,0.00356,0.0249*,u,0.0142*,0.00985
O=C(NCCc1cn2ccccc2n1)c1cc(COc2ccc3ncccc3c2)on1,-1.4,-1.36,0.179,i,x,0.00762,0.00642,0.03,0.00743,u,0.00971
CC(C)=CC(=O)Nc1ccc(S(=O)(=O)Nc2ccccn2)cc1,0.0,0.443,-0.856,i,-0.598,x,x,x,x,x,x
S=c1[nH]nc(-c2ccco2)n1/N=C/c1cccs1,0.0,0.585,0.477,i,2.31,x,x,x,x,x,x
COc1ccc(Nc2oc(COc3ccc(OC)cc3)nc2C#N)cc1,2.5,x,-0.237,i,0.412,x,x,x,x,x,x
O=C(OCC(=O)N1CCc2ccccc2C1)c1cccs1,-2.0,-0.313,0.142,i,-0.187,x,x,x,x,x,x
O=C(CCC(=O)N(CC(=O)NC1CCCCC1)CC1CCCO1)Nc1nccs1 (stereo unspecified),5.7,0.157,-0.471,i,x,x,x,x,x,x,x
O=C(Nc1nnc(-c2ccc3c(c2)CCCC3)o1)c1c(F)cccc1F,-0.3,0.84,-1.08,i,15.7*,0.0169*,0.0466*,0.0372,0.0203*,0.0346*,0.0128*
SMILES,DTT redox prof,ROMK mod,Dynein cargo inh,Autophagy mod,KCC2 mod,KCC2 secondary,KCC2 bumet counter,KCC2 secondary2,HEK counter1,KCC2 ouabain,HEK counter2
O=C(c1ccc2c(c1)OCCO2)N1CCN(c2ccc([N+](=O)[O-])cc2)CC1,-0.2,x,1.37,i,-1.04,x,x,x,x,x,x
Cn1c(=O)c2c(nc(NCC3CCCO3)n2Cc2cccc(Br)c2)n(C)c1=O (stereo unspecified),1.6,x,0.431,i,-7.57*,0.0106,0.0064,0.0304,0.00707,0.0204,u
Cc1cc(C(C)(C)C)ccc1OCCN1CCCC1,0.2,0,1.14,i,x,0.00869,0.00602,0.0292,0.00674,0.0204,u
O=C(O)/C=C/c1ccccc1Oc1ccc(Cl)cc1Cl,-0.8,2.08,0.543,i,-6.58*,0.00511,0.00596*,0.0214*,0.00682,u,0.01
c1cncc(-c2nc(N3CCOCC3)c3c4c(sc3n2)CCC4)c1,-0.3,-1.07,-0.573,i,0.169,x,x,x,x,x,x
CCCCN1C(=O)CC(C(=O)OCC)=C1C,x,x,1.64,x,1.33,x,x,x,x,x,x
COC(=O)c1ccccc1NC(=O)CSc1ncn[nH]1,x,-1.23,-0.0327,x,0.0573,x,x,x,x,x,x
CC(C)CSC1=NSC2=NC(=O)/C(=C\c3cccs3)C(=N)N12,-0.1,-1.18,-0.386,i,41.7*,0.00975*,0.0895*,0.0655*,0.0665*,0.0748*,0.0451*
